According to ChEMBL document CHEMBL1126587, “Novel 6-alkoxypurine 2',3'-dideoxynucleosides as inhibitors of the cytopathic effect of the human immunodeficiency virus” (J Med Chem, 1993):
“And” between values parts separate entries of the source, which are not always exact repeats. Equal values may be shown once.

Assays:
MT4 [1] = experiment: Effect of Erythro-9-(2-Hydroxy-3-nonyl) adenine (EHNA) on the Anti-HIV activity in MT-4 cells; type: functional, cell-based, Homo sapiens
Procedure, shortened: (§1)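 Anti-HIV-1 assay in MT4 cells infected with 100-fold TCID50 HTLV-IIIB over 5 days, run with EHNA or coformycin at 0.1 or 1.0 μM to block deaminase; control wells received PBS in their place. IC50 determined; triplicates, at least five runs.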

L cells [2] = experiment: Percentage of L cell growth at 100 uM nucleosides after 4 days.; type: functional, Mus musculus, L929
Procedure, shortened: (§2)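 Human sternal marrow D-98 cells or mouse connective tissue L cells exposed to 100 μM nucleoside for 4 days. Growth expressed as % of untreated control, which underwent at least three doublings.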

MT4 [3] = experiment: Percentage of MT-4 cell growth was calculated at 100 uM nucleosides after 5 days.; type: functional, Homo sapiens
Procedure, shortened: (§3)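 MT4 cells exposed to 100 μM nucleoside for 5 days, growth given as % of untreated control, which underwent at least three doublings.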

MT4 [4] = experiment: Anti-Human immunodeficiency virus activity against MT-4 cells; type: functional, cell-based
Procedure, shortened: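 MT4 cells infected with HTLV-IIIB at 100-fold TCID50 (100-fold the virus stock concentration giving 50% growth inhibition), compound present for 5 days. IC50 from cell growth protection. Each compound run in triplicate at least five times.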

[5] = Percentage of D98 cell growth at 100 uM nucleosides after 4 days.; type: functional, Homo sapiens; procedure, shortened: as §2
MT4 [6] = experiment: Effect of Phosphate buffered saline on the Anti-HIV activity in MT-4 cells; type: functional, cell-based; conditions: Homo sapiens; procedure, shortened: as §1
MT4 [7] = experiment: Effect of Coformycin on the Anti-HIV activity in MT-4 cells; type: functional, cell-based; conditions: Homo sapiens; procedure, shortened: as §1
[8] = (§4) Percentage of control cell growth was calculated at 100 uM nucleosides after 4 days; type: functional, Homo sapiens; procedure, shortened: as §2
L cells [9] = experiment: as §4; type: functional, Mus musculus, L929; procedure, shortened: as §2
MT4 [10] = experiment: Percentage of control cell growth was calculated at 100 uM nucleosides after 5 days; type: functional, Homo sapiens; procedure, shortened: as §3
MT4 [11] = experiment: Effect of Coformycin on the Anti-HIV activity in MT-4 cells at 1.0 uM; type: functional, cell-based; conditions: Homo sapiens; procedure, shortened: as §1
MT4 [12] = experiment: Effect of Erythro-9-(2-Hydroxy-3-nonyl) adenine (EHNA) on the Anti-HIV activity in MT-4 cells at 1.0 uM; type: functional, cell-based; conditions: Homo sapiens; procedure, shortened: as §1
MT4 [13] = experiment: Effect of Erythro-9-(2-Hydroxy-3-nonyl) adenine (EHNA) on the Anti-HIV activity in MT-4 cells at 0.10 uM; type: functional, cell-based; conditions: Homo sapiens; procedure, shortened: as §1
MT4 [14] = experiment: Effect of Coformycin on the Anti-HIV activity in MT-4 cells at 0.10 uM; type: functional, cell-based; conditions: Homo sapiens; procedure, shortened: as §1

Question: Which results are given for CCCCOc1ncnc2c1ncn2C1CCC(CO)O1 (stereo not given)?
Answer: IC50 (MT4 [1]; mt4): 26 µM and 70 µM; Control (L cells [2]): 68%; Control (MT4 [3]): 100%; IC50 (MT4 [4]): 70 µM; Control [5]: 85%; IC50 (MT4 [6]): 38 µM; IC50 (MT4 [7]): > 200 µM

Question: For CCCC(C)Oc1ncnc2c1ncn2C1CCC(CO)O1 (stereo not given), which Control (L cells [2]) is on record?
Answer: Its Control is 67%.

Question: What about the Control (MT4 [3]) of the same molecule?
Answer: Its Control is 100%.

Question: What about the IC50 (MT4 [4]) of the same molecule?
Answer: Its IC50 is 80 µM.

Question: What about the Control [5] of the same molecule?
Answer: Its Control is 81%.

Question: For CCCCCCCCCOc1ncnc2c1ncn2C1CCC(CO)O1 (stereo not given), which Control [8] is on record?
Answer: Its Control is 27%.

Question: What about the Control (L cells [9]) of the same molecule?
Answer: Its Control is 23%.

Question: And the IC50 (MT4 [4])?
Answer: Its IC50 is > 5 µM.

Question: Which IC50 (MT4 [1]; Homo sapiens, MT4) does the source give for C/C=C/COc1ncnc2c1ncn2C1CCC(CO)O1 (stereo not given) here?
Answer: Its IC50 is 50 µM.

Question: And the IC50 (MT4 [1]; mt4)?
Answer: The IC50 was 80 µM.

Question: What about the Control (L cells [2]) of the same molecule?
Answer: Its Control is 58%.

Question: What about the Control (MT4 [3]) of the same molecule?
Answer: Its Control is 100%.

Question: And the IC50 (MT4 [4])?
Answer: The IC50 was 59 µM.

Question: What about the Control [5] of the same molecule?
Answer: Its Control is 35%.

Question: And the IC50 (MT4 [6])?
Answer: The IC50 was 70 µM.

Question: What about the IC50 (MT4 [7]) of the same molecule?
Answer: The IC50 was > 200 µM.

Question: For CCCCCCCOc1ncnc2c1ncn2C1CCC(CO)O1 (stereo not given), which Control [8] is on record?
Answer: The Control was 47%.

Question: What about the Control (L cells [9]) of the same molecule?
Answer: The Control was 34%.

Question: What about the IC50 (MT4 [4]) of the same molecule?
Answer: The IC50 was 25 µM.

Question: What does the source list for CC(C)Oc1ncnc2c1ncn2C1CCC(CO)O1 (stereo not given)?
Answer: Control (L cells [2]): 72%; Control (MT4 [3]): 100%; IC50 (MT4 [4]): 100 µM; Control [5]: 74%

Question: With CCOc1ncnc2c1ncn2C1CCC(CO)O1 (stereo not given) as the molecule, how does the Control (L cells [2]) read?
Answer: The Control was 90%.

Question: And the Control (MT4 [3])?
Answer: The Control was 100%.

Question: And the IC50 (MT4 [4])?
Answer: Its IC50 is > 100 µM.

Question: What about the Control [5] of the same molecule?
Answer: The Control was 82%.

Question: What does the source list for CCCCCCOc1ncnc2c1ncn2C1CCC(CO)O1 (stereo not given)?
Answer: IC50 (MT4 [1]): 25 µM and 60 µM; Control (L cells [2]): 42%; Control (MT4 [3]): 100%; IC50 (MT4 [4]): 18 µM; Control [5]: 54%; IC50 (MT4 [6]): 24 µM; IC50 (MT4 [7]): > 200 µM

Question: Which Control (L cells [2]) does the source give for CCCOc1ncnc2c1ncn2C1CCC(CO)O1 (stereo not given) here?
Answer: Its Control is 87%.

Question: And the Control (MT4 [3])?
Answer: Its Control is 100%.

Question: And the IC50 (MT4 [4])?
Answer: Its IC50 is > 100 µM.

Question: And the Control [5]?
Answer: The Control was 87%.

Question: For OCC1CCC(n2cnc3c(OCC(F)(F)F)ncnc32)O1 (stereo not given), which Control (L cells [2]) is on record?
Answer: Its Control is 82%.

Question: What about the Control (MT4 [3]) of the same molecule?
Answer: Its Control is 100%.

Question: What about the IC50 (MT4 [4]) of the same molecule?
Answer: Its IC50 is > 100 µM.

Question: What about the Control [5] of the same molecule?
Answer: The Control was 82%.

Question: Which Control (L cells [2]) does the source give for CCCCCOc1ncnc2c1ncn2C1CCC(CO)O1 (stereo not given) here?
Answer: The Control was 48%.

Question: And the Control (MT4 [3])?
Answer: The Control was 100%.

Question: What about the IC50 (MT4 [4]) of the same molecule?
Answer: Its IC50 is 50 µM.

Question: What about the Control [5] of the same molecule?
Answer: The Control was 60%.

Question: Which Control [8] does the source give for CCCCCCCCOc1ncnc2c1ncn2C1CCC(CO)O1 (stereo not given) here?
Answer: The Control was 29%.

Question: What about the Control (L cells [9]) of the same molecule?
Answer: Its Control is 28%.

Question: What about the IC50 (MT4 [4]) of the same molecule?
Answer: The IC50 was > 32 µM.

Question: With C=CCOc1ncnc2c1ncn2C1CCC(CO)O1 (stereo not given) as the molecule, how does the Control (L cells [2]) read?
Answer: The Control was 70%.

Question: And the Control (MT4 [3])?
Answer: Its Control is 100%.

Question: And the IC50 (MT4 [4])?
Answer: Its IC50 is 97 µM.

Question: And the Control [5]?
Answer: The Control was 68%.

Question: With COc1ncnc2c1ncn2C1CCC(CO)O1 (stereo not given) as the molecule, how does the Control (L cells [2]) read?
Answer: The Control was 96%.

Question: What about the Control (MT4 [3]) of the same molecule?
Answer: Its Control is 100%.

Question: What about the IC50 (MT4 [4]) of the same molecule?
Answer: The IC50 was > 100 µM.

Question: And the Control [5]?
Answer: Its Control is 97%.

Question: Which Control [8] does the source give for CCCCCCCCCCOc1ncnc2c1ncn2C1CCC(CO)O1 (stereo not given) here?
Answer: The Control was <1%.

Question: And the Control (MT4 [10])?
Answer: Its Control is 20%.

Question: What about the Control (L cells [9]) of the same molecule?
Answer: Its Control is 6%.

Question: What about the IC50 (MT4 [4]) of the same molecule?
Answer: The IC50 was > 5 µM.

Question: What does the source list for CCC(CC)Oc1ncnc2c1ncn2C1CCC(CO)O1 (stereo not given)?
Answer: Control (L cells [2]): 68%; Control (MT4 [3]): 100%; IC50 (MT4 [4]): > 100 µM; Control [5]: 60%

Question: With OCC1CCC(n2cnc3c(OCCF)ncnc32)O1 (stereo not given) as the molecule, how does the Control (L cells [2]) read?
Answer: Its Control is 100%.

Question: What about the Control (MT4 [3]) of the same molecule?
Answer: The Control was 100%.

Question: What about the IC50 (MT4 [4]) of the same molecule?
Answer: Its IC50 is > 100 µM.

Question: What about the Control [5] of the same molecule?
Answer: Its Control is 76%.

Question: What does the source list for CC[C@@H](C)Oc1ncnc2c1ncn2[C@H]1CC[C@@H](CO)O1?
Answer: Control (L cells [2]): 81%; Control (MT4 [3]): 100%; IC50 (MT4 [4]): > 100 µM; Control [5]: 81%

Question: With CCC(C)Oc1ncnc2c1ncn2[C@H]1CC[C@@H](CO)O1 (stereo not given in full) as the molecule, how does the Control (L cells [2]) read?
Answer: Its Control is 77%.

Question: And the Control (MT4 [3])?
Answer: The Control was 100%.

Question: And the IC50 (MT4 [4])?
Answer: The IC50 was > 100 µM.

Question: What about the Control [5] of the same molecule?
Answer: Its Control is 77%.

Question: For CC(C)COc1ncnc2c1ncn2C1CCC(CO)O1 (stereo not given), which Control (L cells [2]) is on record?
Answer: Its Control is 98%.

Question: And the Control (MT4 [3])?
Answer: Its Control is 100%.

Question: What about the IC50 (MT4 [4]) of the same molecule?
Answer: The IC50 was 52 µM.

Question: What about the Control [5] of the same molecule?
Answer: The Control was 98%.

Question: For CC[C@H](C)Oc1ncnc2c1ncn2[C@H]1CC[C@@H](CO)O1, which Control (L cells [2]) is on record?
Answer: Its Control is 85%.

Question: And the Control (MT4 [3])?
Answer: Its Control is 100%.

Question: And the IC50 (MT4 [4])?
Answer: The IC50 was 80 µM.

Question: What about the Control [5] of the same molecule?
Answer: The Control was 81%.

Question: With O=c1[nH]cnc2c1ncn2[C@H]1CC[C@@H](CO)O1 [DIDANOSINE] as the molecule, how does the IC50 (MT4 [11]) read?
Answer: The IC50 was 39 µM.

Question: What about the Control (L cells [2]) of the same molecule?
Answer: Its Control is 100%.

Question: And the Control (MT4 [3])?
Answer: Its Control is 100%.

Question: What about the IC50 (MT4 [4]) of the same molecule?
Answer: The IC50 was 23 µM.

Question: And the IC50 (MT4 [12])?
Answer: Its IC50 is 31 µM.

Question: What about the IC50 (MT4 [13]) of the same molecule?
Answer: The IC50 was 30 µM.

Question: And the Control [5]?
Answer: The Control was 97%.

Question: And the IC50 (MT4 [6])?
Answer: The IC50 was 30 µM.

Question: What about the IC50 (MT4 [14]) of the same molecule?
Answer: The IC50 was 28 µM.
